Consider 3 substances from ChEMBL document CHEMBL1649124, “Genetic variability among ampC genes from acinetobacter genomic species 3” (Antimicrob Agents Chemother, 2009).

What all share (conditions): Acinetobacter pittii
Data set [1] concerns CC(=O)OCC1=C(C(=O)O)N2C(=O)[C@@H](NC(=O)Cc3cccs3)[C@H]2SC1. The data set can be described thus: (§1) Activity of Acinetobacter genomosp. 3 isolate 65 ADC-14. In outline:
(§2)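 AmpC genes from AG3 clinical isolates were cloned into pGEX-6P-1 and expressed as GST fusions. The mature enzyme was purified free of GST, giving a 43 kDa SDS-PAGE band of 95% purity. Kinetics were read spectrophotometrically at 25°C in PBS with 20 mg/liter BSA, three repeats. For poor substrates, Km was taken as Ki in competitive assays with Centa as reporter substrate. Vmax came from the Michaelis-Menten equation at six times Km antibiotic.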

Data set [2] deals with C[C@H]1[C@H](NC(=O)/C(=N\OC(C)(C)C(=O)O)c2csc(N)n2)C(=O)N1S(=O)(=O)O. The description is as §1. A digest of the protocol: as §2
Data set [3] concerns CO[C@@]1(NC(=O)Cc2cccs2)C(=O)N2C(C(=O)O)=C(COC(N)=O)CS[C@@H]21. The description is as §1. In outline:
as §2

Data set [4] deals with CC(C)(O/N=C(\C(=O)N[C@@H]1C(=O)N2C(C(=O)[O-])=C(C[n+]3ccccc3)CS[C@H]12)c1csc(N)n1)C(=O)O. The description is as §1. In outline: as §2
For data set [5], the system named is CO/N=C(\C(=O)N[C@@H]1C(=O)N2C(C(=O)O)=C(COC(N)=O)CS[C@H]12)c1ccco1. Described as §1. In outline:
as §2

For data set [6], the system named is CO/N=C(\C(=O)N[C@@H]1C(=O)N2C(C(=O)O)=C(COC(C)=O)CS[C@H]12)c1csc(N)n1. The data set is described as §1. A digest of the protocol:
as §2

For data set [7], the system named is CC(=O)OCC1=C(C(=O)O)N2C(=O)[C@@H](NC(=O)Cc3cccs3)[C@H]2SC1. The data set can be described thus: (§3) Ratio of Kcat to Km for Acinetobacter genomosp. 3 isolate 65 ADC-14. A digest of the protocol: as §2
Data set [8] has as its system CO[C@@]1(NC(=O)Cc2cccs2)C(=O)N2C(C(=O)O)=C(COC(N)=O)CS[C@@H]21. Described as §3. In outline: as §2
Data set [9] concerns CC(C)(O/N=C(\C(=O)N[C@@H]1C(=O)N2C(C(=O)[O-])=C(C[n+]3ccccc3)CS[C@H]12)c1csc(N)n1)C(=O)O. The data set is described as §3. A digest of the protocol:
as §2

Data set [10] deals with CO/N=C(\C(=O)N[C@@H]1C(=O)N2C(C(=O)O)=C(COC(N)=O)CS[C@H]12)c1ccco1. The data set is described as §3. A digest of the protocol: as §2
Data set [11] concerns CO/N=C(\C(=O)N[C@@H]1C(=O)N2C(C(=O)O)=C(COC(C)=O)CS[C@H]12)c1csc(N)n1. Described as §3. In outline: as §2
Data set [12] deals with CC(=O)OCC1=C(C(=O)O)N2C(=O)[C@@H](NC(=O)Cc3cccs3)[C@H]2SC1. The experiment in a line: (§4) Ratio of Kcat to Km for Acinetobacter genomosp. 3 isolate 103 ADC-16. A digest of the protocol:
as §2

Data set [13] concerns CO[C@@]1(NC(=O)Cc2cccs2)C(=O)N2C(C(=O)O)=C(COC(N)=O)CS[C@@H]21. Described as §4. In outline:
as §2

Data set [14] has as its system CC(C)(O/N=C(\C(=O)N[C@@H]1C(=O)N2C(C(=O)[O-])=C(C[n+]3ccccc3)CS[C@H]12)c1csc(N)n1)C(=O)O. The description is as §4. In outline:
as §2

Data set [15] concerns CO/N=C(\C(=O)N[C@@H]1C(=O)N2C(C(=O)O)=C(COC(N)=O)CS[C@H]12)c1ccco1. The description is as §4. In outline: as §2
Data set [16] has as its system CO/N=C(\C(=O)N[C@@H]1C(=O)N2C(C(=O)O)=C(COC(C)=O)CS[C@H]12)c1csc(N)n1. The description is as §4. In outline: as §2
Data set [17] relates to CC(=O)OCC1=C(C(=O)O)N2C(=O)[C@@H](NC(=O)Cc3cccs3)[C@H]2SC1. The experiment in a line: (§5) Activity of Acinetobacter genomosp. 3 isolate 103 ADC-16. A digest of the protocol: as §2
Data set [18] has as its system C[C@H]1[C@H](NC(=O)/C(=N\OC(C)(C)C(=O)O)c2csc(N)n2)C(=O)N1S(=O)(=O)O. The data set is described as §5. A digest of the protocol: as §2
Data set [19] deals with CO[C@@]1(NC(=O)Cc2cccs2)C(=O)N2C(C(=O)O)=C(COC(N)=O)CS[C@@H]21. The description is as §5. A digest of the protocol:
as §2

The subject of data set [20] is CC(C)(O/N=C(\C(=O)N[C@@H]1C(=O)N2C(C(=O)[O-])=C(C[n+]3ccccc3)CS[C@H]12)c1csc(N)n1)C(=O)O. Described as §5. A digest of the protocol: as §2
The subject of data set [21] is CO/N=C(\C(=O)N[C@@H]1C(=O)N2C(C(=O)O)=C(COC(N)=O)CS[C@H]12)c1ccco1. Described as §5. A digest of the protocol:
as §2

Data set [22] deals with CO/N=C(\C(=O)N[C@@H]1C(=O)N2C(C(=O)O)=C(COC(C)=O)CS[C@H]12)c1csc(N)n1. Described as §5. In outline:
as §2

Data set [23] has as its system CC(=O)OCC1=C(C(=O)O)N2C(=O)[C@@H](NC(=O)Cc3cccs3)[C@H]2SC1. The data set can be described thus: (§6) Ratio of Kcat to Km for Acinetobacter genomosp. 3 isolate 195 ADC-18. A digest of the protocol:
as §2

Data set [24] concerns CO[C@@]1(NC(=O)Cc2cccs2)C(=O)N2C(C(=O)O)=C(COC(N)=O)CS[C@@H]21. Described as §6. A digest of the protocol:
as §2

In data set [25] the test system is CO/N=C(\C(=O)N[C@@H]1C(=O)N2C(C(=O)O)=C(COC(N)=O)CS[C@H]12)c1ccco1. The description is as §6. In outline: as §2
In data set [26] the test system is CC(=O)OCC1=C(C(=O)O)N2C(=O)[C@@H](NC(=O)Cc3cccs3)[C@H]2SC1. The data set can be described thus: (§7) Activity of Acinetobacter genomosp. 3 isolate 195 ADC-18. In outline:
as §2

Data set [27] concerns CO[C@@]1(NC(=O)Cc2cccs2)C(=O)N2C(C(=O)O)=C(COC(N)=O)CS[C@@H]21. Described as §7. A digest of the protocol:
as §2

Data set [28] relates to CC(C)(O/N=C(\C(=O)N[C@@H]1C(=O)N2C(C(=O)[O-])=C(C[n+]3ccccc3)CS[C@H]12)c1csc(N)n1)C(=O)O. Described as §7. In outline: as §2
Data set [29] relates to CO/N=C(\C(=O)N[C@@H]1C(=O)N2C(C(=O)O)=C(COC(N)=O)CS[C@H]12)c1ccco1. Described as §7. In outline: as §2

“ADC-14 protein (Acinetobacter genomosp. 3) (from UniProt Q0VTR6)”: the Km in data set [1] worked out at 6.73 µM; in data set [2], 6.01 µM; in data set [3], 0.02 µM; in [4] it was 26.1 µM; in data set [5] it was 0.02 µM; in data set [6], 0.08 µM. Also, the kcat in data set [1] came to 56.5 s⁻¹; in [3] it was 0.02 s⁻¹; in data set [4] it was 0.01 s⁻¹; in [5] it was 0.01 s⁻¹; in [6] it was 0.004 s⁻¹. Also, the kcat/Km in [7] turned out to be 8.4e+06 M⁻¹ s⁻¹; in [8], 941000 M⁻¹ s⁻¹; in [9] it was 380 M⁻¹ s⁻¹; in data set [10], 529000 M⁻¹ s⁻¹; in data set [11] it was 48200 M⁻¹ s⁻¹.

Turning to “ADC-16 protein (Acinetobacter genomosp. 3) (from UniProt Q0VTR8)”, the kcat/Km came out at 9.92e+06 M⁻¹ s⁻¹ in data set [12]; 1.88e+06 M⁻¹ s⁻¹ in [13]; 212000 M⁻¹ s⁻¹ in data set [14]; 2.34e+06 M⁻¹ s⁻¹ in data set [15]; 212000 M⁻¹ s⁻¹ in data set [16]. Further, the Km in data set [17] amounted to 139 µM; in data set [18], 3.85 µM; in data set [19], 0.18 µM; in [20], 110 µM; in data set [21] it was 0.27 µM; in data set [22] it was 0.32 µM. The turnover number (kcat) came out at 1380 s⁻¹ in [17]; 0.33 s⁻¹ in data set [19]; 0.02 s⁻¹ in data set [20]; 0.62 s⁻¹ in data set [21]; 0.07 s⁻¹ in data set [22].

With “ADC-18 protein (Acinetobacter genomosp. 3) (from UniProt Q0VTS0)”, the kcat/Km in data set [23] is 9.57e+06 M⁻¹ s⁻¹; in [24], 1.99e+06 M⁻¹ s⁻¹; in data set [25] it was 1.79e+06 M⁻¹ s⁻¹. Besides, the Km in data set [26] was 148 µM; in [27] it was 0.13 µM; in data set [28], 84 µM; in data set [29], 0.27 µM. Further, the kcat in data set [26] worked out at 1420 s⁻¹; in data set [27], 0.27 s⁻¹; in [28], 0.02 s⁻¹; in data set [29], 0.48 s⁻¹.

A word on the Km: it is the concentration of substrate that gives half-maximal velocity. A word on the kcat: it is the maximal rate divided by the concentration of active sites. By kcat/Km is commonly meant the turnover number divided by the Michaelis constant.
